The values that follow come from ChEMBL document CHEMBL4390678, “Structure-Activity Relationship of Purine and Pyrimidine Nucleotides as Ecto-5'-Nucleotidase (CD73) Inhibitors” (J Med Chem, 2019).

pEC50, pIC50, pKi: −log10 of the molar value. Activity calls are given as the source filed them. The rule behind the calls is not given here.

The target of assay [1] is T1, 5'-nucleotidase (Rattus norvegicus, UniProt P21588).
T1 sequence (P21588 whole entry): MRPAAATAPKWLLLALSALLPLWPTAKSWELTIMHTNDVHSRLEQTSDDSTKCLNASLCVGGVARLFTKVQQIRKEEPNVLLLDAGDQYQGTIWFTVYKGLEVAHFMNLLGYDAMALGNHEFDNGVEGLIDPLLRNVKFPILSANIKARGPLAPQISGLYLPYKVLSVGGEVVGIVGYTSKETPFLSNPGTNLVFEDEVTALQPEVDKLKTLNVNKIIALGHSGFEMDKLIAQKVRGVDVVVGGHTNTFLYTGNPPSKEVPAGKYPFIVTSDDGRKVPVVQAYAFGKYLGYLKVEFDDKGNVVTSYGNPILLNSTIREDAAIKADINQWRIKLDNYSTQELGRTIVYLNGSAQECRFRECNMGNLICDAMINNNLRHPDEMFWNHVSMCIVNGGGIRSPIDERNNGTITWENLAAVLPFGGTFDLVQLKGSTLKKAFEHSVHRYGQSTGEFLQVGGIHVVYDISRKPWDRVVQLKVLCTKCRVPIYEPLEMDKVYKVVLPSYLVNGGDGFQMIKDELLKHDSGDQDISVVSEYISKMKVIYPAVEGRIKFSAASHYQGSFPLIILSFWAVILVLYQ
The assay is described as follows: Inhibition of recombinant rat C-terminal His-tagged soluble form of CD73 expressed in baculovirus infected Sf9 insect cells using [2,8-3H]AMP as substrate measured after 25 mins by scintillation counting method. In short, it runs like this: (§1)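 Enzyme is soluble rat CD73 from Sf9 cells, 1.63 ng per vial, in 25 mM Tris, 140 mM NaCl, 25 mM NaH2PO4, pH 7.4. […] Stopped by LaCl3 precipitation and GF/B filtration, then counted. Each compound first screened at 1 µM.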

The target of assay [2] is T2, 5'-nucleotidase (Rattus norvegicus) (UniProt P21588).
T2 sequence (whole entry): T1 sequence (P21588 whole entry)
The assay is described as follows: Inhibition of recombinant rat C-terminal His-tagged soluble form of CD73 expressed in baculovirus infected Sf9 insect cells at 1 uM using [2,8-3H]AMP as substrate measured after 25 mins by scintillation counting method relative to control. The method in brief: as §1

The target of assay [3] is T3, 5'-nucleotidase (Homo sapiens, UniProt P21589). The assay is described as follows: Inhibition of recombinant human C-terminal His-tagged soluble form of CD73 expressed in baculovirus infected Sf9 insect cells using [2,8-3H]AMP as substrate measured after 25 mins by scintillation counting method. The method in brief:
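Soluble human CD73 lacking the GPI signal, with a C-terminal 6xHis tag, secreted from baculovirus-infected Sf9 cells and purified on Ni-NTA; 0.365 ng per vial. […] Product separated by lanthanum chloride precipitation and filtration, then scintillation counted.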

The target of assay [4] is T3, 5'-nucleotidase. The assay is described as follows: Inhibition of CD73 in human MDA-MB-231 cell membranes using [2,8-3H]AMP as substrate measured after 25 mins by scintillation counting method. In short, it runs like this:
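MDA-MB-231 membranes (7.4 ng protein per vial) in 25 mM Tris, 140 mM NaCl, 25 mM NaH2PO4, pH 7.4. […] Stopped with cold LaCl3/acetate buffer pH 4.0 and filtered on GF/B. Background-subtracted and normalized to the uninhibited control.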

Assay [5] deals with T4, P2Y purinoceptor 6 (Homo sapiens, UniProt Q15077). Description: Agonist activity at human P2Y6 receptor expressed in human 1321N1 cells assessed as induction of calcium mobilization by calcium-4 dye based FLIPR assay. It is filed as functional, cell-based. (Calcium flux is commonly read through the fluorescence of an indicator in the cells.)
In assay [6] the target is T5, P2Y purinoceptor 14 (Homo sapiens, UniProt Q15391).
T5 sequence (Q15391 whole entry): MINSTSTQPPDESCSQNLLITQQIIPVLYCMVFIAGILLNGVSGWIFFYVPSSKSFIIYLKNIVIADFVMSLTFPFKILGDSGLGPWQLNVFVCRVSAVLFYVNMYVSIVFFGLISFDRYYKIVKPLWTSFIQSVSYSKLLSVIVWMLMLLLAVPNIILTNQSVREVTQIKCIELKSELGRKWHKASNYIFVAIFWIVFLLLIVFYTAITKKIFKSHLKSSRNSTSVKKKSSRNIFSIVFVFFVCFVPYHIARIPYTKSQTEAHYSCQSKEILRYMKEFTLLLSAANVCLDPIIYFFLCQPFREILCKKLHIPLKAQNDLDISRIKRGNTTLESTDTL
The assay is described as follows: Displacement of 6-Amino-9-(2-carboxy-4-((6-(4-(4-(4-(4-(3-carboxy-6-(4-(trifluoromethyl)phenyl)-naphthalen-1-yl)phenyl)piperidin-1-yl)butyl)-1H-1,2,3-triazol-1-yl)hexyl)carbamoyl)-phenyl)-3-iminio-5-sulfo-3H-xanthene-4-sulfonate from recombinant human P2Y14 receptor expressed in CHO cells preincubated for 30 mins followed by tracer addition and measured after 30 mins by flow cytometry. The class given is cell-based.

The species entered for assay [7] is Homo sapiens. The assay is described as follows: Inhibition of cytosolic nucleotidase in MaMel.65-CD73 cell cytosolic extract (unknown origin) at 100 uM using AMP as substrate preincubated for 5 mins followed by substrate addition and measured after 60 mins by malachite green oxalate dye based colorimetric method relative to control. In short, it runs like this: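 Cytosolic extract of CRISPR CD73-knockout MaMel.65 melanoma cells, 15.25 µg, in 50 mM Tris pH 7.0 with 100 mM KCl and 5 mM MgCl2. […] After 60 min, heat-stopped at 95°C. Released phosphate read with malachite green/molybdate at 600 nm. Levamisole 1 mM plus NaF 5 mM served as positive control. Three experiments in duplicate.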

The species named for assay [8] is Homo sapiens. Description: Inhibition of cytosolic nucleotidase in MaMel.65-CD73 cell cytosolic extract (unknown origin) at 5 mM using AMP as substrate preincubated for 5 mins followed by substrate addition and measured after 60 mins in presence of levamisole by malachite green oxalate dye based colorimetric method relative to control. The method in brief:
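Cytosolic extract (15.25 µg) from CRISPR CD73-knockout melanoma cells in 50 mM Tris pH 7.0, 100 mM KCl, 5 mM MgCl2. […] Released phosphate read by malachite green/molybdate absorbance at 600 nm. Levamisole 1 mM plus NaF 5 mM as positive control; three independent experiments in duplicate.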

The species entered for assay [9] is Homo sapiens. Conditions: 1 mM.
Assay [10] concerns the target T3, 5'-nucleotidase. The assay is described as follows: Inhibition of CD73 in human tonsils at 100 nM using AMP as substrate preincubated for 30 mins followed by substrate addition and measured after 45 mins by lead nitrate-based histochemical analysis. The method in brief: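 Tonsil cryosections pre-incubated 30 min in Trizma-maleate sucrose buffer (pH 7.4) with 2 mM levamisole and inhibitor. […] Deposit developed with 0.5% (NH4)2S and quantified as grayscale mean pixel intensity of five germinal centers versus control (ANOVA, Dunnett).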

For assay [11], the target named is T3, 5'-nucleotidase. The assay is described as follows: Inhibition of CD73 in human tonsils using AMP as substrate preincubated for 30 mins followed by substrate addition and measured after 45 mins by lead nitrate-based histochemical analysis. In short, it runs like this:
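Human tonsil cryosections pre-incubated 30 min in Trizma-maleate sucrose buffer (40 mM Trizma maleate, 0.25 M sucrose, pH 7.4) with 2 mM levamisole plus inhibitor at 1, 10 or 100 nM. […] Pi deposit developed with 0.5% (NH4)2S. Read-out is mean grayscale pixel intensity of five matched germinal centers versus untreated control. One-way ANOVA with Dunnett's test.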

Assay [12] concerns the target T4, P2Y purinoceptor 6. Description: Agonist activity at human P2Y6 receptor expressed in human 1321N1 cells assessed as induction of calcium mobilization at 3 uM by calcium-4 dye based FLIPR assay relative to control. It is filed as functional, cell-based.
Assay [13] has as its target T6, P2Y purinoceptor 14 (Homo sapiens) (UniProt Q15391).
T6 sequence (whole entry): T5 sequence (Q15391 whole entry)
Description: Displacement of 6-Amino-9-(2-carboxy-4-((6-(4-(4-(4-(4-(3-carboxy-6-(4-(trifluoromethyl)phenyl)-naphthalen-1-yl)phenyl)piperidin-1-yl)butyl)-1H-1,2,3-triazol-1-yl)hexyl)carbamoyl)-phenyl)-3-iminio-5-sulfo-3H-xanthene-4-sulfonate from recombinant human P2Y14 receptor expressed in CHO cells at 3 uM preincubated for 30 mins followed by tracer addition and measured after 30 mins by flow cytometry. The class given is cell-based.

T4 sequence (Q15077 whole entry): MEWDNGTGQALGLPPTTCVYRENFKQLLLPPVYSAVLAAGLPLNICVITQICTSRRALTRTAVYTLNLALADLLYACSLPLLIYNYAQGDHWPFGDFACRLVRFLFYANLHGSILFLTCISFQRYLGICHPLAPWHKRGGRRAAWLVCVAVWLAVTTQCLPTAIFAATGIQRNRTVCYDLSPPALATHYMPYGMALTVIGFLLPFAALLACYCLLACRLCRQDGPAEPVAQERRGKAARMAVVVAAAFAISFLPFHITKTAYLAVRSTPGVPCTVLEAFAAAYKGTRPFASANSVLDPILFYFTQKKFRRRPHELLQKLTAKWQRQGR
T3 sequence (P21589 whole entry): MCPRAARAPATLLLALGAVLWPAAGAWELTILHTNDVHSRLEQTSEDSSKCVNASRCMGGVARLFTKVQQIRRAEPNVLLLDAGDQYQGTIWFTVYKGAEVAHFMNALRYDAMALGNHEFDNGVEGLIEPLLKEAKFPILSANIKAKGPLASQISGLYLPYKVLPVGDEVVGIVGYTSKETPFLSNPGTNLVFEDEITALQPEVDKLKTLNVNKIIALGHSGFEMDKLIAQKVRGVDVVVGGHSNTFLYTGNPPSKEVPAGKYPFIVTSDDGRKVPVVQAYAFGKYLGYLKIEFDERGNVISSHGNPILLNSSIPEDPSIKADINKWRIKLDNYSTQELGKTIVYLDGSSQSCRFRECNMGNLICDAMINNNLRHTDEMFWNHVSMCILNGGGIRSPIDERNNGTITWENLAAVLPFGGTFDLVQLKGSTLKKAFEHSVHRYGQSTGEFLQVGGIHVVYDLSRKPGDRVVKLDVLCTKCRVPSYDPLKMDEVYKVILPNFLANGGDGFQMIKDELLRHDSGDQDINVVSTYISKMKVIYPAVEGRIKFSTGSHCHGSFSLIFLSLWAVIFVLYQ

As usually defined, the pKi is the Ki on a negative log10 scale, so that one unit is a factor of ten. As a reminder, the inhibition is the drop in the measured response relative to a control, in per cent. One may read the pEC50 as −log10 of the EC50, conventionally taken in molar units. In general, pIC50 refers to the IC50 on a negative log10 scale, so that one unit is a factor of ten. Take `O=c1[nH]c(=O)n([C@@H]2O[C@H](COP(=O)(O)CP(=O)(O)O)[C@@H](O)[C@H]2O)cc1F`: the values for the pKi in assay [1], in assay [3] and in assay [4] were 7.83, 8.27 and 8.35, respectively. Further, the values for the inhibition in [2] and in assay [7] were over 50% and 4%, respectively. The pEC50 in [5] is 6.69. For the same molecule, in assay [6], the pIC50 was 6.44.

Take `[F-].[Na+]`: the inhibition in [8] stood at 70%.

Take `O=C(Nc1ccn([C@@H]2O[C@H](COP(=O)(O)CP(=O)(O)O)[C@@H](O)[C@H]2O)c(=O)n1)c1ccccc1`: the pKi in assay [1] was 7.86; in [3] it was 8.34; in assay [4], 8.25. Besides, the inhibition in assay [2] was over 50%; in assay [7], -3%. The negative-log EC50 (pEC50) in assay [5] was 5.86. For the same molecule, in assay [6], the pIC50 was 5.18.

On to `c1ccc([C@H]2CN3CCSC3=N2)cc1`, for which the inhibition in [9] stood at 70%.

`O=c1[nH]/c(=N/OCc2ccc3ccccc3c2)ccn1[C@@H]1O[C@H](COP(=O)(O)CP(=O)(O)O)[C@@H](O)[C@H]1O`: the pKi in [1] was 7.73; in assay [3], 8.16; in [4], 8.20. The inhibition in [2] was over 50%; in [7], -5%.

Turning to `Nc1ncnc2c1ncn2[C@@H]1O[C@H](COP(=O)(O)CP(=O)(O)O)[C@@H](O)[C@H]1O` [PHOSPHOMETHYLPHOSPHONIC ACID ADENOSYL ESTER], the inhibition entry in assay [10] was “Active”. The pKi in assay [1] is 6.78. Also, in assay [2], the inhibition was over 50%.

`Cn1c(=NOCc2ccccc2)ccn([C@@H]2O[C@H](COP(=O)(O)CP(=O)(O)O)[C@@H](O)[C@H]2O)c1=O`: the values for the inhibition result in assay [11], in assay [2] and in assay [7] were “Dose-dependent effect”, over 50% and -2%, respectively. For the same molecule, the pKi in assay [1] was 8.44; in assay [4], 8.10. Moreover, the pEC50 in [5] was under 5.52. Moreover, the Activity in [12] is 3.6%. Also, the pIC50 in assay [6] was under 5.52. Besides, the inhibition entry in [13] is “inactive”.
